From ChEMBL document CHEMBL4513216, “Probing the Open Global Health Chemical Diversity Library for Multistage-Active Starting Points for Next-Generation Antimalarials” (ACS Infect Dis, 2020)

test: Toxicity liver stage against HepG2, at 10uM; assay type: cell-based; parameters: test concentration 10 uM, cell line HepG2-A16-CD81EGFP; settings: human, HepG2-A16-CD81EGFP cells; read-out: INHIBITION
In short: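 Uninfected HepG2-A16-CD81EGFP cells, 3 × 10^3 per well, 1536-well, plated on prespotted compound at 10 μM final, parasite-free screening media added to match infected plates; puromycin 10 μM positive, DMSO 0.5% negative; run in parallel with 48 h PbLuc assay at 37 °C, 5% CO2; viability by CellTiter-Glo luminescence, normalized to controls.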

Structure (SMILES) | cytotoxicity at 10 µM
N#Cc1ncn(CCS(=O)(=O)c2ccc(Br)cc2)n1 | -17.2%
CS(=O)(=O)N1C[C@@H](F)[C@@H](OCc2nc3ccccc3o2)C1 | -4.47%
CN(C)c1cc(N2CCN(c3ccccn3)CC2)ncn1 | -2.71%
CCCS(=O)(=O)N1CC(=O)N(Cc2ccccc2OC)CC(O)C1 (centres undefined) | -7.44%
CC(C)CNC(=O)CNC(=O)c1nc(Cc2c(Cl)cccc2Cl)no1 | 9.11%
CN1C(=O)CCc2cc(NC(=O)C3CC3)ccc21 | 0.696%
O=S(=O)(NCCNc1cc(-n2cccn2)ncn1)c1cccs1 | -6.58%
CCn1cc2c(n1)C(COCC1CC1)CN(c1ccc(C)nn1)C2 (centres undefined) | 12.8%
O=C(C1CN(c2ncc(F)cn2)CC12CCOCC2)N1CCOCC1 (centres undefined) | 13.6%
Cc1cc(C(=O)N2CCc3ncnc(-c4cnn(C)c4)c3CC2)c(C)o1 | 4.5%
CS(=O)(=O)N1CCc2sc(C(=O)NCc3ccncc3)cc21 | 2.93%
c1ccc(OCC2CC3(CCN(CC4CCOCC4)CC3)CO2)nc1 (centres undefined) | -1.37%
O=C1CC[C@H]2[C@H](CCN2C(=O)N2CCCC2)N1Cc1ccncc1 | -2.04%
COc1ccc(-c2csc(N)c2C#N)cc1 | 4.07%
O=C(CCc1ccccc1)N1CCn2cc(CN3CCCC3)nc2C1 | -1.66%
Cn1ccnc1C(=O)N1CCOC(Cc2ccccc2Cl)C1 (centres undefined) | -12.2%
CCC(CC)C(=O)N1CCC(c2nn(CCN)c3nccnc23)C1 (centres undefined) | -25.5%
Cc1ccc2c(c1)C(=O)NCC1(CCN(C(=O)c3sccc3C)CC1)O2 | -11.7%
CC(C)N1CCC(Cc2cncc(-c3cc(F)ccc3C(=O)O)n2)CC1 | -8.36%
Cc1cncc(C2CCN(Cc3cccn3C)CC2)n1 | -6.94%
O=C1CCCN1CCCC(=O)N1CCCC(Cc2cccnc2)C1 (centres undefined) | -4.5%
CC(C)c1nccn1-c1cncc(C2CCCN(C3CCCC3)C2)n1 (centres undefined) | -6.63%

Structure (SMILES) | cytotoxicity at 10 µM
Cc1ccc(C(=O)N2CCC3(CC(N(C)c4ccncn4)C3)C2)cn1 (centres undefined) | -6.11%
Cc1nc(-c2ccc(C(=O)O)cc2)cc(C2CCCN(C(C)C)C2)n1 (centres undefined) | -10.2%
COc1cccc(CN(C)C(=O)c2csc(-c3nnc[nH]3)n2)c1 | -14.4%
N#CC(NC(=O)CCCOc1cccnc1)c1ccccc1Cl (centres undefined) | 4.26%
O=C(NCC(O)c1cccs1)c1sccc1OC(F)F (centres undefined) | -2.45%
Cn1cc(S(=O)(=O)N(Cc2ccc(F)cc2F)C2CC2)cc1C(N)=O | 5.68%
CN(CCc1ccccn1)CCc1nccs1 | 2.01%
Cc1cc(C(=O)NCC2CCC3(CC2)OCCO3)[nH]n1 | -10.7%
CN(Cc1ccccc1)C(=O)CCS(=O)(=O)c1ccc2c(c1)OCCO2 | -7.08%
CN(CC(=O)NC(c1ccc(F)cc1)C(F)(F)F)S(C)(=O)=O (centres undefined) | -11.9%
Cc1nsc(N2CCN(CC(=O)NCc3ccc(F)cc3)CC2)n1 | -6.84%
O=C1CCC(=O)N1CCOc1nc(-c2ccccc2Cl)no1 | 6.97%
CC(NC(=O)c1ccc(=O)n(C)c1)c1ccc(OCC2CC2)c(F)c1 (centres undefined) | 9.8%
Cc1ccc(C(=O)N(C)Cc2csc(C)n2)c(=O)[nH]1 | 3.97%
Cc1nc(CN(C)C2CCN(Cc3nc(C4CC4)no3)C2)no1 (centres undefined) | -5.29%
Cc1ccc(C(=O)O)cc1S(=O)(=O)N(CC(C)O)c1ccccc1 (centres undefined) | 9.83%
CC(C)Nc1ncccc1C(=O)NCc1cnc(N(C)C)n1C | -10.1%
CCc1nsc(NC2CC(=O)N(C3CC3)C2)n1 (centres undefined) | 9.43%
Cc1cc(CNC(C)Cn2cncn2)ccc1Br (centres undefined) | 2.33%
CC(=O)N1CCC(C(=O)NC2CCc3nccn3C2)CC1 (centres undefined) | -13.4%
CCN(C)CC1CCN(C(=O)NCCC2Cc3ccccc3C2)C1 (centres undefined) | 0.458%
COc1ccnc(N2CCCN(C(=O)CCc3cnn(C)c3)CC2)n1 | 17.7%

Structure (SMILES) | cytotoxicity at 10 µM
CNC(=O)C(C)NC(=O)c1ccc(Oc2cccnc2)cc1 (centres undefined) | 6.32%
CN(Cc1nccn1CC(F)(F)F)C(=O)c1cccc(C#N)c1 | 5.4%
Cc1cn(-c2ccccc2)nc1NS(=O)(=O)c1cccc(C(=O)O)c1 | -10.3%
CCN1CCCC1CN(CCN(C)C)S(=O)(=O)c1ccc(C#N)cc1 (centres undefined) | -28.3%
CCN1CC2(CC1=O)CN(C(C)=O)CCN(C(=O)NC)C2 (centres undefined) | -3.62%
O=C1C[C@H]2[C@H](CCN2C(=O)c2ccno2)N1CC1CC1 | 2.77%
COCC1CN(S(=O)(=O)c2cccc(F)c2)Cc2nccn2C1 (centres undefined) | -103%
O=C(NCc1ccccn1)[C@@]12CCO[C@@H]1CCN(c1ncccn1)C2 | -98.4%
O=C(NC1CCc2c(ccc(=O)n2CC2CC2)C1)c1cscn1 (centres undefined) | -104%
CCS(=O)(=O)N1CCC2(CCN(C(=O)c3cccs3)CC2)CC1 | -99.9%
CN(Cc1ccco1)[C@@H]1CN(Cc2ccoc2)C[C@@H]2CCCO[C@@H]21 | -1.6%
OCCNc1nccc(-c2c[nH]nc2-c2ccncc2)n1 | -9.52%
c1ccc(-c2nc(CCNc3nnc(C4CCC4)o3)no2)cc1 | -3.37%
CCC(CO)N(Cc1cccs1)C(=O)Cc1ccncc1 (centres undefined) | -9.67%
O=C(NCc1nc(C2CCCCC2)no1)C1CC(=O)N(C2CC2)C1 (centres undefined) | 1.5%
Cc1cc(C)c(C(=O)NC2CCN(c3ncccc3C#N)CC2)c(=O)[nH]1 | 7.24%
Cc1nnc(SCCCNC(=O)Cc2ccc3c(c2)OCO3)s1 | 7.75%
CN(C)CCN(C)c1ccc(-c2nc(COc3ccccc3)no2)cn1 | 4.35%
Cc1ccc(OC2(C(=O)NC(C)c3csc(C)n3)CCNCC2)cc1 (centres undefined) | -0.432%
CSc1ccc(C(C(=O)O)N2CCOCC2)cc1 (centres undefined) | 0.324%
COCCCN1C(=O)CC[C@H]2CN(c3nc4ccccc4s3)CC[C@H]21 | -9.59%
CCC(C)N(Cc1c[nH]c(C)n1)Cc1ccccc1Cl (centres undefined) | 24.2%

Structure (SMILES) | cytotoxicity at 10 µM
O=C(Cc1ccc(F)cc1Cl)N1CC[C@H](CO)[C@@H](O)C1 | 8.08%
OCC1(O)CCCN(Cc2noc(-c3ccccc3)n2)CC1 (centres undefined) | -2.72%
Cc1ccnc(C(Nc2nccc(-c3ccc(C)nc3C)n2)C2CC2)c1 (centres undefined) | -1.89%
CC(=O)Nc1cccc(C(=O)N2CCc3c(nc(N(C)C)[nH]c3=O)C2)c1 | 5.9%
CSc1ccc(-n2ccnc2-c2cc3n(n2)CCNC3)cc1 | -9.94%
Cc1cc(C)nc(CN2CCOC(c3ccc(Cl)cc3)C2)n1 (centres undefined) | -2.43%
COCCN1CCCC(O)(CN2CCN(c3cnccn3)CC2)C1=O (centres undefined) | 4.04%
CCCC1C=CCN1C(=O)c1cc(COc2ccc3c(c2)OCO3)[nH]n1 (centres undefined) | 1.99%
Cc1nn(C)cc1-c1ccnc(N2CCCN(CC(C)C)CC2)n1 | 4.26%
COc1ccc(SC(C)C(=O)N2CCC(C(N)=O)CC2)cc1 (centres undefined) | 2.28%
CCCC1(NC(=O)C(c2ccccc2C)N(C)C)CC1 (centres undefined) | -40.4%
Cc1ccc2nc(CNCCCN3CCCC3)cc(O)c2c1 | -49.6%
COc1cnc(N2CC(N3CCOCC3)C2)nc1-c1ccnn1C | 6.24%
O=C(Nc1cc(F)ccc1OCC1CCCO1)N1CCSCC1 (centres undefined) | -1.79%
c1ccc(-c2nc(CNC3CCc4ncnn4C3)no2)cc1 (centres undefined) | -4.16%
Cc1nccn1C1CCCN(C(=O)c2ccc(-n3cccn3)nc2)C1 (centres undefined) | -9.18%
Cc1cc(C)cc(CNC(c2ccccc2)c2nccn2C)c1 (centres undefined) | -13%
Cc1ncc2c(n1)CN(Cc1nc(Cc3ccccc3)no1)CC2 | -12.4%
CN(C(=O)Nc1ccncc1)C1CCN(c2ccccc2)C1=O (centres undefined) | -10.1%
Cc1cc(C)n(C2CCCN(C(=O)CCNc3ncccn3)C2)n1 (centres undefined) | -2.53%
CN(C)CC1CN(CCOc2cccc(C#N)c2)CCO1 (centres undefined) | -9.63%
Cc1cn2c(n1)CCC(NC(=O)CCn1ccnn1)C2 (centres undefined) | -2.53%

Structure (SMILES) | cytotoxicity at 10 µM
CCC(=O)N1CCN(C(=O)CCn2cccn2)CC1 | -2.6%
O=C(NCCNc1ncccn1)C1CCN(C(=O)C2CC2)CC1 | -3.02%
CCC(CC)C(CNC(=O)Nc1ccc(C)cc1)N1CCOCC1 (centres undefined) | -5.9%
Cc1nc(C)n(C2CCCN(C(=O)c3cnc[nH]3)C2)n1 (centres undefined) | -5.04%
O=C(c1ccc(F)cc1Cl)N1CCC(Nc2cccnn2)CC1 | -8.08%
Cc1nc(C2CCCN(C(=O)C(C)(C)n3cc(Cl)cn3)C2)no1 (centres undefined) | -2.09%
Cc1cc(C[C@@H]2CCC[C@H]2NCc2ccc(C(F)(F)F)cc2)on1 | -10.1%
COc1ccc(CN2CCO[C@H]3[C@H](Oc4ccccn4)CC[C@@H]32)cc1 | 21.5%
O=C(C[C@@H]1COC[C@H]2CN(Cc3ccccc3)C[C@@H]12)N1CCCC1 | 2.03%
O[C@H]1CCN(Cc2ccoc2)[C@H]1Cc1cccnc1 | 2.36%
COCC1CC2(CCN(C(N)=O)CC2)CN1Cc1csc(C)n1 (centres undefined) | 8.98%
O=C(c1ccc(F)cc1)N1C[C@H]2CCC[C@@]2(COCc2ccccn2)C1 | 2.06%
Cc1nnc(N2CCCC3(CN(Cc4cnn(C)c4)CCO3)C2)o1 (centres undefined) | 4.12%
CCOCC1CN(CCN(C)C)Cc2cnn(CC3CCCC3)c21 (centres undefined) | 5.77%
COCCn1c2c(ccc1=O)CC(NCc1cccnc1OC)CC2 (centres undefined) | -106%
CCN1CCC2(C=C(C(=O)N(C)C)c3ccccc32)CC1 | -101%
Cc1ccc2c(c1)C1(CCNCC1)CN2C(=O)CN(C)C | 0.513%
CNC(=O)c1cnc(C=Cc2cc(OC)c3c(c2)OCCO3)s1 | 12.9%
CN1[C@@H]2CC[C@H]1CN(C(=O)c1ccc(-c3ccccc3)[nH]1)CC2 | -0.372%
CCC=C(C)C(=O)NCCc1csc(N2CCCC2)n1 | 18.7%
Cc1cc(C(=O)N2C[C@@H]3C(CN(C)CCc4ccccn4)[C@@H]3C2)c(C)o1 (some centres undefined) | -50.1%
